Assay results from ChEMBL document CHEMBL1821600, “Synthesis and antiviral evaluation of α-L-2'-deoxythreofuranosyl nucleosides” (Eur J Med Chem, 2011).
In brackets after ≈: the same amount, converted by molar mass. Activity calls are given as the source filed them. The rule behind the calls is not given here.

Columns and labels:
[1] = test system: HEL; assay: Cytotoxicity against human HEL cells at 100 ug/ml; format: cell-based
[2] = test system: Vero; assay: Cytotoxicity against african green monkey Vero cells at 100 ug/ml; format: cell-based; conditions: chlorocebus sabaeus
[3] = test system: HeLa; assay: Cytotoxicity against human HeLa cells at 100 ug/ml; format: cell-based
[4] = test system: CCRF-CEM; assay: Cytotoxicity against human CEM cells at 100 ug/ml; format: cell-based
[5] = test system: MDCK; assay: Cytotoxicity against MDCK cells at 100 ug/ml; format: cell-based, Canis lupus familiaris; conditions: dog
[6] = Cytotoxicity against CRFK cells at 100 ug/ml; format: cell-based, Felis catus; conditions: cat
[7] = test system: Human immunodeficiency virus 1; assay: Antiviral activity against Human immunodeficiency virus 1 3B infected in human CEM cells assessed as inhibition of virus-induced giant cell formation after 4 days by microscopic method; format: functional, organism-based; conditions: CCRF-CEM
Summary of the method: (§1)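 CEM cells (~3×10^5 cells/cm³) were infected with 100 CCID50/mL of HIV-1(IIIB) or HIV-2(ROD) and seeded into wells containing serial compound dilutions. After 4 days at 37 °C, giant (syncytium) cell formation was scored microscopically.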

[8] = test system: Human immunodeficiency virus 2; assay: Antiviral activity against Human immunodeficiency virus type 2 ROD infected in human CEM cells assessed as inhibition of virus-induced giant cell formation after 4 days by microscopic method; format: functional, organism-based; conditions: ISOLATE ROD, CCRF-CEM; summary of the method: as §1
[9] = test system: Human betaherpesvirus 5; assay: Antiviral activity against Human cytomegalovirus infected in human HEL cells assessed as inhibition of virus-induced cytopathicity upto 200 uM administered after 1 hr virus adsorption period; format: functional, organism-based
[10] = test system: Human alphaherpesvirus 3; assay: Antiviral activity against Varicella Zoster Virus infected in human HEL cells assessed as inhibition of virus-induced cytopathicity upto 200 uM administered after 1 hr virus adsorption period; format: functional, organism-based
[11] = test system: Influenza A virus; assay: Antiviral activity against influenza A virus H1N1 infected in MDCK cells assessed as inhibition of virus-induced cytopathicity upto 200 uM administered after 1 hr virus adsorption period; format: functional, organism-based
[12] = test system: Influenza A virus; assay: Antiviral activity against Influenza A virus H3N2 infected in MDCK cells assessed as inhibition of virus-induced cytopathicity upto 200 uM administered after 1 hr virus adsorption period; format: functional, organism-based
[13] = test system: Influenza B virus; assay: Antiviral activity against influenza B virus infected in MDCK cells assessed as inhibition of virus-induced cytopathicity upto 200 uM administered after 1 hr virus adsorption period; format: functional, organism-based
[14] = test system: Feline coronavirus; assay: Antiviral activity against Feline coronavirus infected in CRFK cells assessed as inhibition of virus-induced cytopathicity upto 200 uM administered after 1 hr virus adsorption period; format: functional, organism-based
[15] = test system: Human alphaherpesvirus 1; assay: Antiviral activity against Herpes simplex virus type 1 infected in HEL cells assessed as inhibition of virus-induced cytopathicity upto 200 uM administered after 1 hr virus adsorption period; format: functional, organism-based
Summary of the method: (§2)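 Confluent cell monolayers (HEL for HSV-1 and HSV-2; Vero for parainfluenza-3, reovirus-1, Sindbis and Punta Toro; HeLa for Coxsackie B4 and RSV) in 96-well plates were inoculated with 100 CCID50 of virus. After 1 h adsorption, unbound virus was removed. Cells were then kept with compound at 200, 40, 8… μM. Cytopathicity was scored once untreated infected controls reached full CPE.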

[16] = test system: Human alphaherpesvirus 2; assay: Antiviral activity against Herpes simplex virus type 2 infected in HEL cells assessed as inhibition of virus-induced cytopathicity upto 200 uM administered after 1 hr virus adsorption period; format: functional, organism-based; summary of the method: as §2
[17] = test system: Vesicular stomatitis virus; assay: Antiviral activity against Vesicular stomatitis virus infected in HEL cells assessed as inhibition of virus-induced cytopathicity upto 200 uM administered after 1 hr virus adsorption period; format: functional, organism-based
[18] = test system: Vaccinia virus; assay: Antiviral activity against Vaccinia virus infected in HEL cells assessed as inhibition of virus-induced cytopathicity upto 200 uM administered after 1 hr virus adsorption period; format: functional, organism-based; conditions: Orthopoxvirus vaccinia
[19] = test system: Coxsackievirus B4; assay: Antiviral activity against Coxsackievirus B4 infected in HeLa cells assessed as inhibition of virus-induced cytopathicity upto 200 uM administered after 1 hr virus adsorption period; format: functional, organism-based; summary of the method: as §2
[20] = test system: Respiratory syncytial virus; assay: Antiviral activity against Respiratory syncytial virus infected in HeLa cells assessed as inhibition of virus-induced cytopathicity upto 200 uM administered after 1 hr virus adsorption period; format: functional, organism-based; summary of the method: as §2
[21] = test system: Human respirovirus 3; assay: Antiviral activity against Parainfluenza virus 3 infected in Vero cells assessed as inhibition of virus-induced cytopathicity upto 200 uM administered after 1 hr virus adsorption period; format: functional, organism-based; summary of the method: as §2
[22] = test system: Mammalian orthoreovirus 1; assay: Antiviral activity against Reovirus 1 infected in Vero cells assessed as inhibition of virus-induced cytopathicity upto 200 uM administered after 1 hr virus adsorption period; format: functional, organism-based; summary of the method: as §2
[23] = test system: Sindbis virus; assay: Antiviral activity against Sindbis virus infected in Vero cells assessed as inhibition of virus-induced cytopathicity upto 200 uM administered after 1 hr virus adsorption period; format: functional, organism-based; summary of the method: as §2
[24] = test system: Punta Toro virus; assay: Antiviral activity against Punta Toro virus infected in Vero cells assessed as inhibition of virus-induced cytopathicity upto 200 uM administered after 1 hr virus adsorption period; format: functional, organism-based; summary of the method: as §2
[25] = test system: Human alphaherpesvirus 1; assay: Antiviral activity against TK-deficient Herpes simplex virus type 1 infected in HEL cells assessed as inhibition of virus-induced cytopathicity upto 200 uM administered after 1 hr virus adsorption period; format: functional, organism-based
[26] = target: Thymidylate kinase (Mycobacterium tuberculosis, UniProt P9WKE1); assay: Inhibition of Mycobacterium tuberculosis Thymidylate kinase
[27] = target: T1, Thymidine kinase 2, mitochondrial (Homo sapiens, UniProt O00142); assay: Inhibition of human mitochondrial TK2 assessed as inhibition of [methyl-3H]dThd phosphorylation after 30 mins by scintillation counting
T1 sequence (O00142 whole entry): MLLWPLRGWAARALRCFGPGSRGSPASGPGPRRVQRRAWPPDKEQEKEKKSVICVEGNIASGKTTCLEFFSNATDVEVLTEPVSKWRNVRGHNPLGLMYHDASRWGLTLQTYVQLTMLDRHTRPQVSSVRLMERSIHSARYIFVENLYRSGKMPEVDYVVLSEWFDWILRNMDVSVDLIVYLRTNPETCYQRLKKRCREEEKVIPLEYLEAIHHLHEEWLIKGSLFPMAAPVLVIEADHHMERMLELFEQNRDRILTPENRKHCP
Summary of the method: (§3)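 Recombinant enzyme (TK-1, TK-2, HSV-1 TK, VZV TK or Drosophila dNK) was used in 50 mM Tris/HCl pH 8.0 with 2.5 mM MgCl2, 10 mM DTT, 0.5 mM CHAPS, 3 mg/mL BSA, 2.5 mM ATP and 1 µM [methyl-3H]dThd. Compound was added as 5-fold dilutions, and reactions ran 30 min at 37 °C, still linear. Mixtures were spotted on DE-81 disks, washed in ammonium formate, water and ethanol, then scintillation counted. IC50 was determined.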

[28] = Inhibition of Herpes simplex virus type 1 thymidine kinase assessed as inhibition of [methyl-3H]dThd phosphorylation after 30 mins by scintillation counting; parameters: species or system Human alphaherpesvirus 1; summary of the method: as §3
[29] = Inhibition of varicella zoster virus thymidine kinase assessed as inhibition of [methyl-3H]dThd phosphorylation after 30 mins by scintillation counting; parameters: species or system Human alphaherpesvirus 3; summary of the method: as §3
[30] = target: T2, Deoxynucleoside kinase (Drosophila melanogaster, UniProt Q9XZT6); assay: Inhibition of Drosophila melanogaster deoxynucleoside kinase assessed as inhibition of [methyl-3H]dThd phosphorylation after 30 mins by scintillation counting; summary of the method: as §3
T2 sequence (Q9XZT6 whole entry): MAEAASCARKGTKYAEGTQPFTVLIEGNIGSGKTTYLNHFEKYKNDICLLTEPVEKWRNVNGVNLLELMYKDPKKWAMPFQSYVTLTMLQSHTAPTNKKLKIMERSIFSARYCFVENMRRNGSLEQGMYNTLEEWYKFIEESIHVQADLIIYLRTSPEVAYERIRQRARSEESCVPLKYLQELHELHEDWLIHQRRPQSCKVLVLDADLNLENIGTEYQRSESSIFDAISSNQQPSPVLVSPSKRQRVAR

[31] = Non-competitive inhibition of Herpes simplex virus type 1 thymidine kinase assessed as inhibition of [methyl-3H]dThd phosphorylation by scintillation counting; parameters: species or system Human alphaherpesvirus 1

Thymidylate kinase, sequence (P9WKE1 whole entry): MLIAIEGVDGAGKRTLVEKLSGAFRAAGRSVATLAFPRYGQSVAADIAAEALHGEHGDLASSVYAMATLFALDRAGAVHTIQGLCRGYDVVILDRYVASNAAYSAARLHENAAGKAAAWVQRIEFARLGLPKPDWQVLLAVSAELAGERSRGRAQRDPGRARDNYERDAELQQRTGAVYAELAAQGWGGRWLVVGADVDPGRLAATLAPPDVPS

**Q.** Which Activity [1] does the source give for Cc1cn([C@H]2C[C@@H](O)CO2)c(=O)[nH]c1=O here?
**A.** Its Activity is “Non-toxic”.

**Q.** What about the Activity [2] of the same molecule?
**A.** Its Activity is “Non-toxic”.

**Q.** What about the Activity [3] of the same molecule?
**A.** Its Activity is “Non-toxic”.

**Q.** And the Activity [4]?
**A.** Its Activity is “Non-toxic”.

**Q.** What about the Activity [5] of the same molecule?
**A.** The Activity was “Non-toxic”.

**Q.** And the Activity [6]?
**A.** The Activity was “Non-toxic”.

**Q.** What about the inhibition [7] of the same molecule?
**A.** The inhibition was “inactive”.

**Q.** What about the inhibition [8] of the same molecule?
**A.** The inhibition was “inactive”.

**Q.** What about the inhibition [9] of the same molecule?
**A.** Its inhibition is “inactive”.

**Q.** And the inhibition [10]?
**A.** The inhibition was “inactive”.

**Q.** What about the inhibition [11] of the same molecule?
**A.** Its inhibition is “inactive”.

**Q.** And the inhibition [12]?
**A.** Its inhibition is “inactive”.

**Q.** And the inhibition [13]?
**A.** Its inhibition is “inactive”.

**Q.** And the inhibition [14]?
**A.** The inhibition was “inactive”.

**Q.** And the inhibition [15]?
**A.** The inhibition was “inactive”.

**Q.** What about the inhibition [16] of the same molecule?
**A.** The inhibition was “inactive”.

**Q.** And the inhibition [17]?
**A.** The inhibition was “inactive”.

**Q.** What about the inhibition [18] of the same molecule?
**A.** Its inhibition is “inactive”.

**Q.** What about the inhibition [19] of the same molecule?
**A.** The inhibition was “inactive”.

**Q.** What about the inhibition [20] of the same molecule?
**A.** Its inhibition is “inactive”.

**Q.** And the inhibition [21]?
**A.** Its inhibition is “inactive”.

**Q.** And the inhibition [22]?
**A.** Its inhibition is “inactive”.

**Q.** And the inhibition [23]?
**A.** The inhibition was “inactive”.

**Q.** And the inhibition [24]?
**A.** Its inhibition is “inactive”.

**Q.** What about the inhibition [25] of the same molecule?
**A.** The inhibition was “inactive”.

**Q.** What about the Ki [26] of the same molecule?
**A.** The Ki was 18 µM.

**Q.** And the IC50 [27]?
**A.** Its IC50 is 429 µM.

**Q.** What about the IC50 [28] of the same molecule?
**A.** Its IC50 is 14 µg/mL (≈ 66 µM).

**Q.** And the IC50 [29]?
**A.** The IC50 was 26 µg/mL (≈ 123 µM).

**Q.** And the IC50 [30]?
**A.** The IC50 was at least 942 µM.

**Q.** What about the Ki [31] of the same molecule?
**A.** Its Ki is 20 µM.
